Screening data as filed in PubChem BioAssay.
CendR NRP1 mod = modulators of CendR peptide binding to human neuropilin-1. 0.85% of 360,000 active. inhibition, % at 25 µM. FAM-RPARPAR peptide binding to NRP-1, fluorescence polarization. AID 602438;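 active means inhibition or corrected inhibition above about 18%, plus a signal ratio from 0.5 to 1.5, limit read from the data, passing the limit was not always enough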
ARFGAP1 inh = inhibitors of rat ARFGAP1 | Q62848 | Arfgap1-stimulated ARF1 GTP hydrolysis, GDP FP detection | inhibition, % at 16.5 µM | 0.26% of 360,000 active | AID 651572;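 active means inhibition above a per-plate limit, mean inhibition of low control wells plus 3 SD, cut at about 25% in these data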
Target sequence (Q62848 1-136 limits assumed): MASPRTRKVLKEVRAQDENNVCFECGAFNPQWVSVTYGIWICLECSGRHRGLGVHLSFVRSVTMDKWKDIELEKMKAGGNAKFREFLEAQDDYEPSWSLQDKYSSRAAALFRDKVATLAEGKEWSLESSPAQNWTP
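Material: rat Arfgap1 catalytic domain, aa 1-136; also added: human ARF1(Δ1-17)-GTP substrate; compound dosing: one concentration, 16.5 µM, DMSO 1.26%; incubation: GTP hydrolysis reaction 2 h at 25 °C; measured by: Tracer-displacement fluorescence polarization with EDTA stop, 620/688 nm; evaluation: % inhibition from polarization; repeats: one replicate per compound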
V-ATPase pHluor = alters yeast V-ATPase proton transport. 0.37% of 350,000 active. S. cerevisiae, pHLuorin cytosolic pH fluorescence. response, % at 10 µM; in the data active means response mostly above about 7.3%, no sharp cut-off; inactive means mostly below about 5.4%; further: actives read high
Exocytosis inh = blocks lytic granule exocytosis; TALL-104 LAMP-1 surface exposure, flow cytometry; cells stimulated with thapsigargin and PMA; inhibition, % at 10 µM; AID 651702; 0.66% of 360,000 active;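 active means inhibition above about 55%, limit read from the data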
ASAP1 inh = blocks human ASAP1-stimulated Arf1 GTP hydrolysis; GDP FP detection; inhibition, % at 16.5 µM; 0.19% of 360,000 active; in the data active means inhibition above about 25%
Each line names hits and unclear results; the compound was inactive in the other large screens; ! = not confirmed by another sample. Rows were chosen to be rich in hits. Some 2.2% of all compounds tested hit in one or more screens of this group.

CCN(CC)c1ccc(-c2nn3c(-c4ccccc4OC)nnc3s2)cc1	Exocytosis inh 80 (no result: ARFGAP1 inh, ASAP1 inh)
O=C(NCc1ccncc1)c1csc([C@@H]2C[C@H](O)[C@@H](CO)O2)n1	none (no result: V-ATPase pHluor)
CN(c1ccccc1)S(=O)(=O)c1ccc(C(=O)NCc2ccc(F)cc2)cc1	none
Brc1ccc(Sc2cnc3ccccc3n2)cc1	CendR NRP1 mod 23
O=C1c2ccccc2NC(c2ccccc2O)N1c1ccc(F)cc1 (configuration not stated)	none
COc1ccc(-c2noc(CN(Cc3nccn3C)C(C)C)n2)cc1	none
COc1cc(N2C(=O)C=CC2=O)ccc1N1C(=O)C=CC1=O	Exocytosis inh 82
COc1cccc(C#CC2=CC(=O)C[C@H](c3ccc(F)cc3)C2)c1	none
C#Cc1ccc([C@@H]2C=C(C(=O)NC3CC3)O[C@H](OCC)[C@H]2CCCO)cc1	none
CC12CCC(=O)N1C(C(=O)NCCc1ccccc1)CS2 (configuration not stated)	CendR NRP1 mod 25.2
O=C(Cc1ccccc1)NC(C(=O)O)C(O)c1ccc([N+](=O)[O-])cc1 (configuration not stated)	none
CC(=O)N1CCN(c2ccc([N+](=O)[O-])cc2)CC1	none
CCN(CC)S(=O)(=O)c1ccc(N=NC2=C(O)CCCC2=O)cc1	CendR NRP1 mod 26
CN(C)CC/C=C1/c2ccccc2Sc2ccc(Cl)cc21	CendR NRP1 mod 27!
FC(F)(F)C1=Nc2cccc3cccc(c23)N1	CendR NRP1 mod 38
COC(=O)C1=C(C)N(C)C(=NCc2ccccc2)NC1CCc1ccccc1 (configuration not stated)	none (no result: CendR NRP1 mod, V-ATPase pHluor, Exocytosis inh)
CCc1ccc(NC(=O)C2CCCCC2C(=O)O)cc1 (configuration not stated)	none
Cc1ccc(S(=O)(=O)N2CCN(C(=O)c3ccccc3Cc3ccccc3)CC2)c(C)c1	none
O=C(Nc1ccc(C(=O)O)cc1)/C(=C\c1ccc2c(c1)OCO2)NC(=O)c1ccc(Br)o1	none
N=C1CCC(=N)c2c1c(O)c1ccccc1c2O	CendR NRP1 mod 27 (no result: ARFGAP1 inh, ASAP1 inh)
CCc1nc(OCC(=O)c2ccccc2)c(C#N)c2c1COC(C)(C)C2	CendR NRP1 mod 19.1
O=[N+]([O-])/C=C\c1ccc(N2CCCC2)c(F)c1	Exocytosis inh 75 (no result: ARFGAP1 inh, ASAP1 inh)
O=C(/C=C(\Nc1ccc(F)cc1)c1ccccc1)c1ccccc1	none (no result: CendR NRP1 mod, V-ATPase pHluor, Exocytosis inh)
CCOC(=O)N1CCN(C2=C(NS(=O)(=O)c3ccccc3)C(=O)c3ccccc3C2=O)CC1	ARFGAP1 inh 33, ASAP1 inh 29
C[C@@H]1CN([C@H](C)CO)C(=O)CCCn2nncc2CO[C@H]1CN(C)S(=O)(=O)c1cn(C)cn1	CendR NRP1 mod 27
CCOC(=O)c1ccccc1NC(=O)CSc1nc2ccccc2c(=O)n1CCCN1CCOCC1	none
O=C(O)c1cc(S(=O)(=O)N2CCN(S(=O)(=O)c3ccc4ccccc4c3)CC2)ccc1Br	none
CSCCC(NC(=O)c1ccccc1)C(=O)N1CCN(C(C)=O)CC1 (configuration not stated)	none
CCOC(=O)c1cc(C(C)=O)n2ccccc12	none
COc1ccc(N2C(=O)C3[C@@H](C2=O)C2(Cl)C(Cl)=C(Cl)C3(Cl)C2(OC)OC)cc1 (some centres not stated)	CendR NRP1 mod 27
COCCN(C(=O)CSc1nnc(-c2ccco2)n1C)c1c(N)n(CC(C)C)c(=O)[nH]c1=O	none
C[C@@H]1CN([C@@H](C)CO)C(=O)CCCn2nncc2CO[C@H]1CN(C)C(=O)CCC(F)(F)F	none
Cc1ccc(Nc2nc(CSc3nnnn3C)cs2)cc1	none
CCc1c(C)nc2ncnn2c1N1CCCC(C(=O)Nc2ccc(NC(C)=O)cc2)C1 (configuration not stated)	CendR NRP1 mod 29 (no result: V-ATPase pHluor)
